Laboratory results published in ChEMBL document CHEMBL1157640, “Exploration of inhibitors for diaminopimelate aminotransferase” (Bioorg Med Chem, 2010).
Calls of active or inactive are those of the source. No cut-off for these calls is given here.

Assays:
[1] = target: LL-diaminopimelate aminotransferase, chloroplastic (Arabidopsis thaliana, UniProt Q93ZN9); test: Inhibition of Arabidopsis thaliana LL-DAP-AT expressed in Escherichia coli by aminobenzaldehyde-based assay
Method in brief: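 His6-tagged A. thaliana LL-DAP-AT (0.0043 mg/mL final) in 1 mL cuvettes with 100 mM HEPES-KOH pH 7.6, 8.5 mM 2-OG, 7 mM OAB and 2.0 mM LL-DAP. Inhibitor at 5–200 µM final, added in 50 µL DMSO. A440 followed for 200 min, read every 2 min.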

[2] = target: LL-diaminopimelate aminotransferase, chloroplastic (Arabidopsis thaliana) (UniProt Q93ZN9); test: Inhibition of Arabidopsis thaliana LL-DAP-AT expressed in Escherichia coli at 10 uM by aminobenzaldehyde-based assay
Method in brief: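 Robotic 96-well screen against C-terminal His6-tagged A. thaliana LL-DAP-AT (0.0043 mg/mL final) in 100 mM HEPES-KOH pH 7.6, with 8.5 mM 2-oxoglutarate, 7 mM OAB and 2.0 mM LL-DAP final. Inhibitor 10 µM final in DMSO, assuming MW 500. Absorbance at 440 nm read in triplicate before enzyme addition and after 3 h at room temperature. Activity taken relative to no-inhibitor wells; no-enzyme wells served as blank.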

[3] = target: LL-diaminopimelate aminotransferase, chloroplastic (Arabidopsis thaliana) (UniProt Q93ZN9); test: Inhibition of Arabidopsis thaliana LL-DAP-AT expressed in Escherichia coli assessed as time independent type of inhibition by aminobenzaldehyde-based assay
Method in brief: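 Enzyme (100 µL) and inhibitor (50 µL) were preincubated for six different times, then added to 850 µL of OAB-coupled substrate buffer. Inhibitor level was chosen from the IC50. A440 recorded as in the IC50 assay, with positive and no-enzyme controls. Time independence was judged by whether percent inhibition changed with preincubation time.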

Salmonella typhimurium = test: Antimicrobial activity against Salmonella Typhimurium ATCC 23564 at <200 ug/mL; assay type: functional, organism-based; details: Salmonella enterica subsp. enterica serovar Typhimurium
Method in brief: (§1)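 Soft agar overlay (0.75% w/v) seeded with 1% overnight culture of indicator strain, poured over 1.5% w/v solid agar; LB medium for Gram-negative, M17 for Gram-positive. 10 µL of test solution spotted and air-dried, with solvent controls (acetonitrile or methanol). Incubated overnight, 37 °C Gram-negative, 30 °C Gram-positive; scored for growth-inhibition halos.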

Escherichia coli = test: Antimicrobial activity against Escherichia coli DH5alpha at <200 ug/mL; assay type: functional, organism-based; method in brief: as §1
Carnobacterium divergens = test: Antimicrobial activity against Carnobacterium divergens LV13 at <200 ug/mL; assay type: functional, organism-based; method in brief: as §1
Pseudomonas aeruginosa = test: Antimicrobial activity against Pseudomonas aeruginosa ATCC 15442 at <200 ug/mL; assay type: functional, organism-based; method in brief: as §1
Staphylococcus aureus = test: Antimicrobial activity against Staphylococcus aureus ATCC 25923 at <200 ug/mL; assay type: functional, organism-based; method in brief: as §1

Chain of LL-diaminopimelate aminotransferase, chloroplastic (Q93ZN9 whole entry): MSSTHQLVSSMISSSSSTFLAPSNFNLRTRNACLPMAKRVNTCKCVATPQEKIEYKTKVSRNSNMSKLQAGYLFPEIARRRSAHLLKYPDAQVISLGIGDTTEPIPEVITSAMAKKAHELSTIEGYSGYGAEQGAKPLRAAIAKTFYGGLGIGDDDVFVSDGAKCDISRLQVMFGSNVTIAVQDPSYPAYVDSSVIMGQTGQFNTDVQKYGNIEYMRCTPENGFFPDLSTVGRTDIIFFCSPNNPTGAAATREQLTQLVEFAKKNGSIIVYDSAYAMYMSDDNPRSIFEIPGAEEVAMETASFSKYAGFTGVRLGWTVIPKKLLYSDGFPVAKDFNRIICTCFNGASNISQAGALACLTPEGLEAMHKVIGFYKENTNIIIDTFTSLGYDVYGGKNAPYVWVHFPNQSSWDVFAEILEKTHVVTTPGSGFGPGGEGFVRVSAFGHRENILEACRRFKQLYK
Chain of LL-diaminopimelate aminotransferase, chloroplastic (Arabidopsis thaliana) (Q93ZN9 whole entry): as above

Row | Structure (SMILES) | IC50 ([1]; read-out: IC50) [µM] | inhibition [2] [%] | further results
1 | O=C1NC(=S)S/C1=C\c1ccccc1[N+](=O)[O-] | – | – | IC50 [1]: Not Active
2 | COc1ccc(/C=C2\SC(=S)N(N)C2=O)cc1 | 155 | – | –
3 | Cc1ccc(OCCn2c(C=C3C(=O)NC(=O)NC3=O)cc3ccccc32)cc1C | 99 | 28 | –
4 | Cc1ccc(N2C(=O)/C(=C\c3cc4ccccc4[nH]3)C(=O)NC2=S)cc1 | 164 | 16 | –
5 | O/C(=C\c1nc2ccccc2nc1O)c1cccs1 | 31 | 15 | –
6 | C=CCN1C(=O)/C(=C2/C(=O)N(S(=O)(=O)c3ccc(OC)cc3)c3ccccc32)SC1=S | 194 | 18 | –
7 | CC(=O)NN1C(=O)/C(=C/c2ccccc2)SC1=S | – | – | IC50 [1]: Not Active
8 | Cc1ccc(C2=NC(=O)/C(=C/c3cc4c(cc3Br)OCO4)S2)cc1 | 130 | 13 | –
9 | COc1cc(-c2nnc(SCC(=O)c3ccc(F)cc3)n2-c2ccccc2)cc(OC)c1OC | > 200 | 14 | –
10 | COc1ccc(/C=C2\SC(=S)NC2=O)cc1I | 180 | 29 | –
11 | O=C1NC(=S)S/C1=C\c1ccccc1O | > 200 | – | –
12 | CCN1C(=O)/C(=C/c2ccc(Cl)cc2)SC1=S | 200 | – | –
13 | Cc1[nH]n(-c2ccccc2)c(=O)c1C=C1C(=O)N(C)C(=O)N(C)C1=O | 45 | 20 | inhibition [3]: Active
14 | COc1ccc(/C=C2\SC(=S)N(NC(C)=O)C2=O)cc1 | > 200 | – | –
15 | COc1ccccc1N1C(=O)/C(=C\c2cc3ccccc3n2Cc2ccccc2)C(=O)NC1=S | 62 | 20 | –
16 | COc1ccc(/C=C2\SC(=S)NC2=O)cc1 | 142 | – | –
17 | COc1cc(OC)c(OC)cc1/C=N/n1c(S)nnc1-c1ccc(C)cc1 | > 200 | 18 | –
18 | Cc1ccc(S(=O)(=O)N2C(=O)/C(=C3\SC(=S)NC3=O)c3ccccc32)cc1 | 70 | 25 | –
19 | N=C1NC(=O)/C(=C/c2ccc(-c3ccc([N+](=O)[O-])cc3Br)o2)S1 | 85 | 13 | –
20 | C/C(=N\NC(=O)c1cc(C2CC2)n[nH]1)c1ccc(C)cc1 | > 200 | 14 | –
21 | COc1ccc(N2C(=O)NC(=O)/C(=C/c3ccc(-c4cccc(Cl)c4)o3)C2=O)cc1 | 42 | 20 | –

Row | Structure (SMILES) | IC50 ([1]; read-out: IC50) [µM] | inhibition [2] [%] | further results
22 | CCN1C(=O)/C(=C/c2ccccc2)SC1=S | > 200 | – | –
23 | Cc1ccc(N2C(=O)/C(=C\c3cc4ccccc4n3CC(=O)O)C(=O)N(C)C2=O)cc1 | 37 | 17 | –
24 | O=C1OC(c2ccccc2Cl)=N/C1=C/c1ccc(OC(=O)c2ccccc2Cl)c(O)c1 | 81 | 30 | –
25 | Cc1ccsc1/C=C1\SC(=S)N(C(C)c2ccccc2)C1=O (configuration not stated) | 127 | 13 | –
26 | CN1C(=O)/C(=C/c2cc3ccccc3n2CC(=O)O)C(=O)N(c2ccc(Cl)cc2)C1=O | 65 | 14 | –
27 | CCOC(=O)C1=C(Nc2ccc([N+](=O)[O-])cc2)S/C(=C\c2ccc(N(C)C)cc2)C1=O | 141 | 19 | –
28 | CC(=O)/N=C1\NC(=O)/C(=C/c2ccc(-c3ccc([N+](=O)[O-])cc3)o2)S1 | 78 | 52 | –
29 | NNC(=O)c1cc2ccccc2cc1NS(=O)(=O)c1ccccc1 | 5 | 33 | inhibition (Salmonella typhimurium): inactive; inhibition (Escherichia coli): inactive; inhibition (Carnobacterium divergens): inactive; inhibition (Pseudomonas aeruginosa): inactive; inhibition (Staphylococcus aureus): inactive
30 | NN1C(=O)/C(=C/c2ccccc2)SC1=S | – | – | IC50 [1]: Not Active
31 | COc1ccc(/C=C2/C=C(c3ccccc3)OC2=O)c(OC)c1 | 159 | 14 | –
32 | O=C1/C(=C/c2cn(-c3ccccc3)nc2-c2cccs2)SC(=S)N1C1CCS(=O)(=O)C1 (configuration not stated) | 117 | 13 | –
33 | COc1ccc(OC)c(Nc2nc3ccccc3nc2NS(=O)(=O)c2cccc([N+](=O)[O-])c2)c1 | 153 | 13 | –
34 | CCN1C(=O)/C(=C/c2ccccc2O)SC1=S | > 200 | – | –
35 | COc1ccc(C=C2C(=O)NC(=S)NC2=O)cc1OCc1ccccc1Cl | 121 | 48 | –
36 | C=CCN1C(=O)/C(=C\c2cc3ccccc3n2C)C(=O)NC1=S | 75 | 35 | –
37 | C=C(C)COc1ccc2c(c1)oc(=O)c1cc(OC)ccc12 | > 200 | 25 | –
38 | O=C(Cn1c(/C=C2/C(=O)NC(=O)N(c3cccc(F)c3)C2=O)cc2ccccc21)Nc1ccccc1 | 52 | 18 | –
39 | CN1C(=O)C(=Cc2cccn2-c2cccc([N+](=O)[O-])c2)C(=O)N(C)C1=O | > 200 | 13 | –
40 | CC(=O)NN1C(=O)/C(=C/c2ccc(Cl)cc2)SC1=S | – | – | IC50 [1]: Not Active
41 | CN(C)c1ccc(/C=C2\SC(=S)NC2=O)cc1 | 127 | – | –
42 | O=C1NC(=S)N(c2cccc(Br)c2)C(=O)/C1=C\c1ccco1 | > 200 | 17 | –

Row | Structure (SMILES) | IC50 ([1]; read-out: IC50) [µM] | inhibition [2] [%] | further results
43 | CCN1C(=O)/C(=C/c2cccc3ccccc23)SC1=S | 200 | – | –
44 | Cc1ccc(NC(=O)/C(C#N)=C/c2ccc(N(C)C)o2)cc1C | > 200 | 14 | –
45 | CCOC(=O)C1=C(Nc2ccc(OC)cc2)S/C(=C\c2ccc(N(C)C)cc2)C1=O | > 200 | 22 | –
46 | NN1C(=O)/C(=C/c2ccc(Cl)cc2)SC1=S | – | – | IC50 [1]: Not Active
47 | O=C1NC(=S)S/C1=C\c1cccc2ccccc12 | – | – | IC50 [1]: Not Active
48 | C=CCN1C(=O)/C(=C\c2cc3ccccc3n2Cc2ccc([N+](=O)[O-])cc2)C(=O)NC1=S | 69 | 33 | –
49 | CC(=O)NN1C(=O)/C(=C/c2ccc(Br)o2)SC1=S | 41 | 13 | inhibition [3]: Active
50 | O=C(N/N=C/c1ccc(F)cc1)c1cc(-c2ccc3ccccc3c2)n[nH]1 | 161 | 14 | –
51 | N/C(=N\[N+](=O)[O-])N/N=C\c1ccc(-c2cccc([N+](=O)[O-])c2)o1 | > 200 | 13 | –
52 | Cc1c(C(=O)NC(=S)Nc2ccc3oc(-c4ccccc4Cl)nc3c2)oc2ccccc12 | 83 | 19 | –
53 | CCN1C(=O)/C(=C/c2cc(Cc3ccccc3Cl)ccc2O)SC1=S | 46 | 13 | inhibition [3]: Active
54 | Cc1nc(C)c(C(=O)/C=C2/Nc3ccccc3NC2=O)s1 | 56 | 18 | –
55 | CC(=O)c1ccc(Nc2nc(-c3cc4ccccc4oc3=O)cs2)cc1 | > 200 | 16 | –
56 | C=CCN1C(=O)NC(=O)/C(=C/c2ccc(-c3ccc(C(=O)OCC)cc3)o2)C1=O | > 200 | 16 | –
57 | O=C1NC(=S)S/C1=C\c1ccc(Cl)cc1 | > 200 | – | –
58 | CCN1C(=O)/C(=C/c2ccc(OC)cc2)SC1=S | > 200 | – | –
59 | Cc1ccsc1/C=C1\SC(=S)N(CC2CCCO2)C1=O (configuration not stated) | > 200 | 14 | –
60 | O=C(N/N=C/c1ccc(O)cc1O)c1[nH]c2ccc([N+](=O)[O-])cc2c1-c1ccccc1 | 45 | 15 | –
61 | CC(=O)NN1C(=O)/C(=C/c2ccc(-c3ccc([N+](=O)[O-])cc3)o2)SC1=S | 73 | – | –
